Several values for one entry are separate records, joined by “and”; a condition that tells them apart may be missing. Identical values can stand only once.
What was measured:
Canis familiaris [1] = test: Idioventricular heart rate (IVR) measured in canine 24-h Infarction model at a single intravenous dose of 2.4 uM/kg; assay type: functional, Canis lupus familiaris
Procedure, shortened: (§1)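 Male mongrel dogs (16-22 kg) with LAD permanently ligated in two stages; studied 24 h later. […] given IV in sequential doses to cumulative 0.24, 0.72, 2.4 µmol/kg. Saline controls (n=8) received vehicle, then a single IV 2.4 µmol/kg dose at the end. Measurements taken at baseline and 15 min after each dose. Means ± SEM, paired t-test, p ≤ 0.05.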

Canis familiaris [2] = test: Number of canine in which arrhythmias could not be induced at an single intravenous dose of 2.4 uM/kg; assay type: functional, Canis lupus familiaris
Procedure, shortened: (§2)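 Male mongrel dogs (16-22 kg) with LAD ligated in two stages, studied 24 h later. Programmed electrical stimulation at baseline and 15 min after each iv dose in saline (cumulative 0.24, 0.72, 2.4 µmol/kg). Saline controls then received a single 2.4 µmol/kg iv dose. Responses scored as NI (≤15 beats), NSVT (>15 beats, ends within 30 s), SVT (>30 s, needing pacing or cardioversion) or VF. A positive response was repeated.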

Canis familiaris [3] = species on record: Canis familiaris; test: Atrial flutter cycle length (AFCLl) measured in canine just after inducing atrial flutter (AFL) termination by the compound; assay type: functional, Canis lupus familiaris, Heart
Canis familiaris [4] = test: Heart Rate measured in canine just after inducing atrial flutter (AFL) termination by the compound at a dose of 1.2 uM/kg; assay type: functional, Canis lupus familiaris
Canis familiaris [5] = test: Heart Rate measured in canine just after inducing atrial flutter (AFL) termination by the compound at a dose of 2.4 uM/kg; assay type: functional, Canis lupus familiaris
Canis familiaris [6] = test: Heart Rate measured in canine just after inducing atrial flutter (AFL) termination by the compound at a dose of 4.8 uM/kg; assay type: functional, Canis lupus familiaris
Canis familiaris [7] = test: Number of canine in which ventricular fibrillation (VF) was observed in PES-induced arrhythmias at an cumulative intravenous dose of 0.72 uM/kg; assay type: functional, Canis lupus familiaris, Cardiac ventricle; procedure, shortened: as §2
Canis familiaris [8] = test: QT interval measured in canine 24-h Infarction model at a single intravenous dose of 2.4 uM/kg; assay type: functional, Canis lupus familiaris
Procedure, shortened: (§3)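 Dogs 24 h after two-stage LAD ligation. Compound in saline given iv in sequential doses (cumulative 0.24, 0.72, 2.4 µmol/kg); saline controls then given a single 2.4 µmol/kg iv dose. HR, IVR, BP, QT, spontaneous arrhythmias/min, ERPs and MAPD90 measured at baseline and 15 min after each dose. Means ± SEM, paired t-test, p≤0.05.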

Canis familiaris [9] = test: QT interval measured in canine just after inducing atrial flutter (AFL) termination by the compound at a dose of 0.24 umol/kg; assay type: functional, Canis lupus familiaris, Heart
Canis familiaris [10] = test: Number of canine in which arrhythmias could not be induced at an cumulative intravenous dose of 0.24 uM/kg; assay type: functional, Canis lupus familiaris; procedure, shortened: as §2
Canis familiaris [11] = test: Number of canine in which sustained ventricular tachycardia (SVT) was observed in PES-induced arrhythmias at an cumulative intravenous dose of 0.24 uM/kg; assay type: functional, Canis lupus familiaris, Cardiac ventricle; procedure, shortened: as §2
Canis familiaris [12] = test: Ventricular effective refractory (VEPR) period measured in canine 24-h Infarction model at a single intravenous dose of 2.4 uM/kg; assay type: functional, Canis lupus familiaris, Heart; procedure, shortened: as §3
Canis familiaris [13] = test: Ventricular MAPD90 measured in canine 24-h Infarction model at a single intravenous dose of 2.4 uM/kg; assay type: functional, Canis lupus familiaris, Heart; procedure, shortened: as §3
Canis familiaris [14] = test: QT interval measured in canine just after inducing atrial flutter (AFL) termination by the compound at a dose of 4.8 uM/kg; assay type: functional, Canis lupus familiaris, Heart
Procedure, shortened: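 Conscious, sling-restrained dogs with chronically implanted electrodes, studied after 2 weeks of recovery. Sustained AFL (>5 min) induced. Compound in saline given iv every 5 min to cumulative 0.024-12.0 µmol/kg. At AFL termination, HR, QT (paced cycle length 300 ms), AERP and VERP measured. Measurements then taken 3 min after each further dose. Significance p≤0.05 vs baseline.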

Canis familiaris [15] = test: Spontaneous arrhythmias measured in canine 24-h Infarction model at an cumulative intravenous dose of 0.72 uM/kg; assay type: functional, Canis lupus familiaris; procedure, shortened: as §3
Canis familiaris [16] = test: Ventricular MAPD90 measured in canine 24-h Infarction model at an cumulative intravenous dose of 0.24 uM/kg; assay type: functional, Canis lupus familiaris, Heart; procedure, shortened: as §3
Canis familiaris [17] = test: Blood pressure measured in canine 24-h Infarction model at an cumulative intravenous dose of 0.72 uM/kg; assay type: functional, Canis lupus familiaris; procedure, shortened: as §1
Canis familiaris [18] = test: QT interval measured in canine 24-h Infarction model at an cumulative intravenous dose of 2.4 uM/kg; assay type: functional, Canis lupus familiaris; procedure, shortened: as §3
Canis familiaris [19] = test: Atrial effective refractory period (AERP) measured in canine just after inducing atrial flutter (AFL) termination by the compound at a dose of 9.6 uM/kg; assay type: functional, Canis lupus familiaris, Heart
Canis familiaris [20] = test: Number of canine in which sustained ventricular tachycardia (SVT) was observed in PES-induced arrhythmias at an cumulative intravenous dose of 2.4 uM/kg; assay type: functional, Canis lupus familiaris, Cardiac ventricle; procedure, shortened: as §2
Canis familiaris [21] = test: Atrial MAPD90 measured in canine 24-h Infarction model at an cumulative intravenous dose of 2.4 uM/kg; assay type: functional, Canis lupus familiaris, Cardiac atrium; procedure, shortened: as §1
Canis familiaris [22] = test: Idioventricular heart rate (IVR) measured in canine 24-h Infarction model at an cumulative intravenous dose of 2.4 uM/kg; assay type: functional, Canis lupus familiaris; procedure, shortened: as §1
Canis familiaris [23] = test: Atrial MAPD90 measured in canine 24-h Infarction model at a single intravenous dose of 2.4 uM/kg; assay type: functional, Canis lupus familiaris, Cardiac atrium; procedure, shortened: as §1

`CCN(CCCCCC(C)(C)F)CCC[C@H](O)c1ccc(NS(C)(=O)=O)cc1.O=C(O)/C=C/C(=O)O` gave an IVR (Canis familiaris [1]) of 111 beats min-1, a No. of canine (Canis familiaris [2]) of 7 and an AFLCl (Canis familiaris [3]) of 165 ms. It also gave an HR (Canis familiaris [4]) of 114 beats min-1, an HR (Canis familiaris [5]) of 113 beats min-1 and an HR (Canis familiaris [6]) of 118 beats min-1. The No. of canine (Canis familiaris [7]) was 0, the QT interval (Canis familiaris [8]) was 238 ms and the QT interval (Canis familiaris [9]) was 196 ms. It also gave a No. of canine (Canis familiaris [10]) of 8, a No. of canine (Canis familiaris [11]) of 1 and a VERP (Canis familiaris [12]) of 180 ms. The “Ventricular MAPD90” value (Canis familiaris [13]) was 201 ms, the QT interval (Canis familiaris [14]) was 207 ms and the PVCs (Canis familiaris [15]) was 68 number min-1 and 57 number min-1. For the same molecule, the “Ventricular MAPD90” value (Canis familiaris [16]) was 162 ms, the BP (Canis familiaris [17]) was 115 mmHg and the QT interval (Canis familiaris [18]) was 240 ms. The AERP (Canis familiaris [19]) was 165 ms, the No. of canine (Canis familiaris [20]) was 0 and the “Atrial MAPD90” value (Canis familiaris [21]) was 163 ms. The IVR (Canis familiaris [22]) was 124 beats min-1 and the “Atrial MAPD90” value (Canis familiaris [23]) was 209 ms.

Source: ChEMBL document CHEMBL1134641, “Progress toward the development of a safe and effective agent for treating reentrant cardiac arrhythmias: synthesis and evaluation of ibutilide analogues with enhanced metabolic stability and diminished proarrhythmic potential” (2001)
